From ChEMBL document CHEMBL5236602, “Synthesis and Characterization of NUC-7738, an Aryloxy Phosphoramidate of 3'-Deoxyadenosine, as a Potential Anticancer Agent” (J Med Chem, 2022)
Activity calls are given as the source filed them. The rule behind the calls is not given here.

Legend:
CCRF-CEM [1] = assay: Cytotoxicity against human CCRF-CEM cells assessed as cell death incubated for 72 hrs by MTS assay; type: functional; conditions: read-out: LC50 (the source's name)
Method in brief: (§1)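 Contracted MTS assay. Cells seeded the day before treatment and exposed 72 h to nine serial concentrations (3.16-fold steps, top 198 μM), tested in duplicate. MTS added, then 4 h at 37 °C and absorbance read. LC50 is the concentration killing 50% of cells. MI% is the maximum inhibition over the tested range.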

CCRF-CEM [2] = assay: Cytotoxicity against human CCRF-CEM cells assessed as maximum cell growth inhibition incubated for 72 hrs by MTS assay relative to control; type: functional
Method in brief: (§2)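 Cells from the 20-line panel were seeded the day before dosing, then exposed to compound for 72 h. MTS was added, followed by 4 h at 37 °C, and absorbance was read. Nine serial 3.16-fold dilutions were tested, top 198 μM, in duplicate. MI% is the maximum inhibitory effect across the tested concentration range.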

HL-60 [3] = assay: Cytotoxicity against human HL-60 cells assessed as maximum cell growth inhibition incubated for 72 hrs by MTS assay relative to control; type: functional; method in brief: as §2
KG-1 = assay: Cytotoxicity against human KG-1 cells assessed as cell death incubated for 72 hrs by MTS assay; type: functional; method in brief: as §1
MOLT-4 = assay: Cytotoxicity against human MOLT-4 cells assessed as cell death incubated for 72 hrs by MTS assay; type: functional; conditions: read-out: LC50 (the source's name); method in brief: as §1
K562 [4] = assay: Cytotoxicity against human K562 cells assessed as cell death incubated for 72 hrs by MTS assay; type: functional; conditions: read-out: LC50 (the source's name); method in brief: as §1
K562 [5] = assay: Cytotoxicity against human K562 cells assessed as maximum cell growth inhibition incubated for 72 hrs by MTS assay relative to control; type: functional; method in brief: as §2
MV4-11 [6] = assay: Cytotoxicity against human MV4-11 cells assessed as cell death incubated for 72 hrs by MTS assay; type: functional; conditions: read-out: LC50 (the source's name); method in brief: as §1
MV4-11 [7] = assay: Cytotoxicity against human MV4-11 cells assessed as maximum cell growth inhibition incubated for 72 hrs by MTS assay relative to control; type: functional; method in brief: as §2
THP-1 = assay: Cytotoxicity against human THP-1 cells assessed as cell death incubated for 72 hrs by MTS assay; type: functional; conditions: read-out: LC50 (the source's name); method in brief: as §1
HEL 92.1.7 = assay: Cytotoxicity against human HEL 92.1.7 cells assessed as maximum cell growth inhibition incubated for 72 hrs by MTS assay relative to control; type: functional; method in brief: as §2
NCI-H929 [8] = assay: Cytotoxicity against human NCI-H929 cells assessed as cell death incubated for 72 hrs by MTS assay; type: functional; conditions: read-out: LC50 (the source's name); method in brief: as §1
NCI-H929 [9] = assay: Cytotoxicity against human NCI-H929 cells assessed as maximum cell growth inhibition incubated for 72 hrs by MTS assay relative to control; type: functional; method in brief: as §2
Z-138 = assay: Cytotoxicity against human Z138 cells assessed as cell death incubated for 72 hrs by MTS assay; type: functional; conditions: read-out: LC50 (the source's name); method in brief: as §1
RL [10] = assay: Cytotoxicity against human RL cells assessed as cell death incubated for 72 hrs by MTS assay; type: functional; conditions: read-out: LC50 (the source's name); method in brief: as §1
RL [11] = assay: Cytotoxicity against human RL cells assessed as maximum cell growth inhibition incubated for 72 hrs by MTS assay relative to control; type: functional; method in brief: as §2
[12] = Cytotoxicity against human HS 445 cells assessed as cell death incubated for 72 hrs by MTS assay; type: functional; conditions: read-out: LC50 (the source's name); method in brief: as §1
[13] = Cytotoxicity against human HS 445 cells assessed as maximum cell growth inhibition incubated for 72 hrs by MTS assay relative to control; type: functional; method in brief: as §2
HepG2 [14] = assay: Cytotoxicity against human HepG2 cells assessed as cell death incubated for 72 hrs by MTS assay; type: functional; conditions: read-out: LC50 (the source's name); method in brief: as §1
HepG2 [15] = assay: Cytotoxicity against human HepG2 cells assessed as maximum cell growth inhibition incubated for 72 hrs by MTS assay relative to control; type: functional; method in brief: as §2
MCF7 = assay: Cytotoxicity against human MCF7 cells assessed as cell death incubated for 72 hrs by MTS assay; type: functional; conditions: read-out: LC50 (the source's name); method in brief: as §1
BXPC-3 = assay: Cytotoxicity against human BXPC-3 cells assessed as cell death incubated for 72 hrs by MTS assay; type: functional; conditions: read-out: LC50 (the source's name); method in brief: as §1
HT-29 [16] = assay: Cytotoxicity against human HT-29 cells assessed as cell death incubated for 72 hrs by MTS assay; type: functional; conditions: read-out: LC50 (the source's name); method in brief: as §1
HT-29 [17] = assay: Cytotoxicity against human HT-29 cells assessed as maximum cell growth inhibition incubated for 72 hrs by MTS assay relative to control; type: functional; method in brief: as §2
MIA PaCa-2 = assay: Cytotoxicity against human MIA PaCa-2 cells assessed as maximum cell growth inhibition incubated for 72 hrs by MTS assay relative to control; type: functional; method in brief: as §2
SW-620 [18] = assay: Cytotoxicity against human SW620 cells assessed as cell death incubated for 72 hrs by MTS assay; type: functional; conditions: read-out: LC50 (the source's name); method in brief: as §1
SW-620 [19] = assay: Cytotoxicity against human SW620 cells assessed as maximum cell growth inhibition incubated for 72 hrs by MTS assay relative to control; type: functional; method in brief: as §2
RL [20] = assay: Potency index, ratio of 3'-Deoxyadenosine LC50 to test compound LC50 for cytotoxicity against human RL cells assessed as cell death incubated for 72 hrs by MTS assay; type: functional
HL-60 [21] = assay: Potency index, ratio of 3'-Deoxyadenosine LC50 to test compound LC50 for cytotoxicity against human HL-60 cells assessed as cell death incubated for 72 hrs by MTS assay; type: functional
Jurkat = assay: Potency index, ratio of 3'-Deoxyadenosine LC50 to test compound LC50 for cytotoxicity against human Jurkat cells assessed as cell death incubated for 72 hrs by MTS assay; type: functional
CCRF-CEM [22] = assay: Potency index, ratio of 3'-Deoxyadenosine LC50 to test compound LC50 for cytotoxicity against human CCRF-CEM cells assessed as cell death incubated for 72 hrs by MTS assay; type: functional
[23] = Prodrug conversion in human CCRF-CEM cells assessed as fold increase in 3'-dATP level at 50 uM incubated for 2 hrs by LC-MS/MS analysis relative to 3'-Deoxyadenosine; type: ADME, cell-based
[24] = Prodrug conversion in human K562 cells assessed as fold increase in 3'-dATP level at 50 uM incubated for 2 hrs by LC-MS/MS analysis relative to 3'-Deoxyadenosine; type: ADME, cell-based; conditions: k562, 2 h
[25] = Prodrug conversion in human HL-60 cells assessed as fold increase in 3'-dATP level at 50 uM incubated for 2 hrs by LC-MS/MS analysis relative to 3'-Deoxyadenosine; type: ADME, cell-based; conditions: hl-60, 2 h
CCRF-CEM [26] = assay: Cytotoxicity against deoxynucleotidyl transferase-positive human CCRF-CEM cells assessed as cell death preincubated with adenosine deaminase inhibitor, EHNA for 5 mins followed by compound addition and […]; type: functional, cell-based
RL [27] = assay: Cytotoxicity against deoxynucleotidyl transferase-negative human RL cells assessed as cell death preincubated with adenosine deaminase inhibitor, EHNA for 5 mins followed by compound addition and […]; type: functional, cell-based
RL [28] = assay: Cytotoxicity against deoxynucleotidyl transferase-negative human RL cells assessed as cell death preincubated with adenosine kinase inhibitor, A-134974 for 5 mins followed by compound addition and […]; type: functional, cell-based
[29] = Metabolic stability in pooled cryopreserved human hepatocytes assessed as half life at 1 uM incubated for 60 mins by HPLC-MS/MS analysis; type: ADME, cell-based, Hepatocyte
Method in brief: (§3)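 Pooled cryopreserved human hepatocytes were thawed, washed and resuspended in Krebs–Henseleit buffer, pH 7.3. Compound was added at 1 μM final and incubated 0 and 60 min at 37 °C/5% CO2. Reactions were stopped with acetonitrile, centrifuged, and the supernatant analysed by HPLC-MS/MS.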

[30] = Metabolic stability in pooled cryopreserved human hepatocytes assessed as intrinsic clearance measured per 10^6 cells at 1 uM incubated for 60 mins by HPLC-MS/MS analysis; type: ADME, cell-based, Hepatocyte; conditions: 1 h; method in brief: as §3
Leukemic stem cell = assay: Cytotoxicity against human leukemic stem cells (Lin-/CD34+/CD38-/CD123+) in myeloid leukemia cell line KG-1a assessed as reduction in LSC population at >1 uM incubated for 72 hrs

`C[C@@H](NP(=O)(OC[C@@H]1C[C@@H](O)[C@H](n2cnc3c(N)ncnc32)O1)Oc1cccc2ccccc12)C(=O)OCc1ccccc1` (stereo not given in full) showed a CC50 (CCRF-CEM [1]) of 1170 nM, an Imax (CCRF-CEM [2]) of 100% and an Imax (HL-60 [3]) of 100%. For the same compound, the LC50 (KG-1) was 11.03 µM, the CC50 (MOLT-4) was 320 nM and the CC50 (K562 [4]) was 4.93 µM. For the same compound, the Imax (K562 [5]) was 97%, the CC50 (MV4-11 [6]) was 1480 nM and the Imax (MV4-11 [7]) was 99%. It also gave a CC50 (THP-1) of 46.5 µM, an Imax (HEL 92.1.7) of 98% and a CC50 (NCI-H929 [8]) of 3.38 µM. The Imax (NCI-H929 [9]) was 99%, the CC50 (Z-138) was 6.32 µM and the CC50 (RL [10]) was 1680 nM. It also gave an Imax (RL [11]) of 96%, a CC50 [12] of 10.2 µM and an Imax [13] of 96%. It also gave a CC50 (HepG2 [14]) of 11.5 µM, an Imax (HepG2 [15]) of 95% and a CC50 (MCF7) of 1390 nM. For the same compound, the CC50 (BXPC-3) was 74 µM, the CC50 (HT-29 [16]) was 7.52 µM and the Imax (HT-29 [17]) was 98%. The Imax (MIA PaCa-2) was 98%, the CC50 (SW-620 [18]) was 11.4 µM and the Imax (SW-620 [19]) was 93%. The RatioLC50 (RL [20]) was 3, the RatioLC50 (HL-60 [21]) was 3 and the RatioLC50 (Jurkat) was 200. The RatioLC50 (CCRF-CEM [22]) was 3, the “fold change (FC)” value [23] was 3 and the “fold change (FC)” value [24] was 3. The “fold change (FC)” value [25] was 3, the Activity (CCRF-CEM [26]) was “Active” and the Activity (RL [27]) was “Active”. For the same compound, the Activity (RL [28]) was “Active”, the half-life at 1 µM [29] was 43.4 min and the CLint [30] was 20.8 µL/min/1e6 cells. For the same compound, the Activity (Leukemic stem cell) was “inactive”.
